Test results reported in publication PMC6153321 (Pharmacology Research & Perspectives, 2018).
Blank lines part the entries; values can stand above or below the compound they belong to. Bridge positions count the residues as written; N and C are the ends. Square brackets hold non-standard residues; d marks the D form. Ends that are not written are not given here. Peptide text beside a SMILES is read from it. I, II: the chains in the order shown. S5 = C=CCCC[C@](C)(N)C(=O)O

What was measured:
β‐adrenoceptors [1] = experiment: CAMYEL BRET isoprenaline-induced cAMP, HEK293A parental cells; type: cell-based, human; settings: 10 μmol L^−1
Summary of the method: (§1)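 HEK293A parental or Gαs-knockout cells were co-transfected with CAMYEL and RXFP1, then reseeded overnight in phenol-red-free HEPES medium. Isoprenaline (10 μmol L⁻¹) served as a control for endogenous Gαs-coupled β-adrenoceptor signalling. Read-out: vehicle-subtracted, sign-inverted 535/475 nm BRET ratio; three independent experiments.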

β‐adrenoceptors [2] = experiment: CAMYEL BRET isoprenaline-induced cAMP, HEK293A ΔGαs cells; type: cell-based, human; settings: 10 μmol L^−1
Summary of the method: as §1

GH3B6 cells = settings: cited from earlier work
RXFP3 [3] = molecular target: T1, RXFP3 (Homo sapiens, UniProt Q9NSD7); experiment: CAMYEL BRET inhibition of forskolin-stimulated cAMP, CHO-RXFP3 cells; type: cell-based; settings: agonist 100 nmol L^−1‐10 μmol L^−1, at about 20‐25 minutes
T1 sequence (Q9NSD7 1-469): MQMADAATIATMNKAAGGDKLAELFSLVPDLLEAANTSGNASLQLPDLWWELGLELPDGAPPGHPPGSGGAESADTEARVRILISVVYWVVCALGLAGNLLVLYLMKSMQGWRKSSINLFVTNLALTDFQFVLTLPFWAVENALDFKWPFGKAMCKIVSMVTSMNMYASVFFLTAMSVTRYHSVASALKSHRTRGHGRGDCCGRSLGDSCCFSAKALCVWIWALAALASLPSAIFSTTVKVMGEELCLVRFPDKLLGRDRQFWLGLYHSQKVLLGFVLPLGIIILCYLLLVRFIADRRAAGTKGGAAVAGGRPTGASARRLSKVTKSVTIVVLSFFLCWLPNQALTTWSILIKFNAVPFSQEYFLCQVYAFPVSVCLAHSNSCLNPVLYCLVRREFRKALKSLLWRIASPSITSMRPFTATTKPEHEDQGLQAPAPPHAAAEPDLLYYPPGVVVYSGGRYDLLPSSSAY

RXFP3 [4] = molecular target: T1, RXFP3; experiment: CAMYEL BRET inhibition of forskolin-stimulated cAMP, HEK-RXFP3 cells; type: cell-based; settings: 45 minutes, mean ± SEM, three independent experiments
adenylate cyclase [5] = experiment: CAMYEL BRET forskolin-induced cAMP, HEK-RXFP1 cells; type: cell-based, human; settings: 45 minutes, three independent experiments
Summary of the method: (§2)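 HEK cells stably expressing RXFP1 (HEK293T background) or RXFP2 were transiently transfected with CAMYEL, then reseeded next day in phenol-red-free complete medium with 25 mmol L⁻¹ HEPES. At 37°C, cells got coelenterazine h (5 μmol L⁻¹ final) for a 5-min baseline, then vehicle, forskolin or agonist for 45 min. Read-out was vehicle-subtracted citrine/Rluc BRET ratio, sign-inverted. Agonist curves at 5 and 45 min as % of 10 μmol L⁻¹ forskolin maximum; n=3.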

adenylate cyclase [6] = experiment: CAMYEL BRET forskolin-induced cAMP, HEK-RXFP2 cells; type: cell-based, human; settings: 45 minutes
Summary of the method: as §2

adenylate cyclase [7] = experiment: CAMYEL BRET forskolin-induced cAMP, THP-1 CAMYEL cells; type: cell-based, human; settings: high-CAMYEL THP‐1 cells, three independent experiments
adenylate cyclase [8] = experiment: CAMYEL BRET forskolin-induced cAMP, HEK293A parental cells; type: cell-based, human; settings: 45 minutes, three independent experiments
adenylate cyclase [9] = experiment: CAMYEL BRET forskolin-induced cAMP, HEK293A ΔGαs cells; type: cell-based, human
adenylate cyclase [10] = settings: cited from earlier work
RXFP2 = RXFP2 (Homo sapiens, UniProt Q8WXD0); experiment: CAMYEL BRET real-time cAMP activation, HEK-RXFP2 cells; type: cell-based
Summary of the method: as §2

Chain of RXFP2 (Q8WXD0 whole entry): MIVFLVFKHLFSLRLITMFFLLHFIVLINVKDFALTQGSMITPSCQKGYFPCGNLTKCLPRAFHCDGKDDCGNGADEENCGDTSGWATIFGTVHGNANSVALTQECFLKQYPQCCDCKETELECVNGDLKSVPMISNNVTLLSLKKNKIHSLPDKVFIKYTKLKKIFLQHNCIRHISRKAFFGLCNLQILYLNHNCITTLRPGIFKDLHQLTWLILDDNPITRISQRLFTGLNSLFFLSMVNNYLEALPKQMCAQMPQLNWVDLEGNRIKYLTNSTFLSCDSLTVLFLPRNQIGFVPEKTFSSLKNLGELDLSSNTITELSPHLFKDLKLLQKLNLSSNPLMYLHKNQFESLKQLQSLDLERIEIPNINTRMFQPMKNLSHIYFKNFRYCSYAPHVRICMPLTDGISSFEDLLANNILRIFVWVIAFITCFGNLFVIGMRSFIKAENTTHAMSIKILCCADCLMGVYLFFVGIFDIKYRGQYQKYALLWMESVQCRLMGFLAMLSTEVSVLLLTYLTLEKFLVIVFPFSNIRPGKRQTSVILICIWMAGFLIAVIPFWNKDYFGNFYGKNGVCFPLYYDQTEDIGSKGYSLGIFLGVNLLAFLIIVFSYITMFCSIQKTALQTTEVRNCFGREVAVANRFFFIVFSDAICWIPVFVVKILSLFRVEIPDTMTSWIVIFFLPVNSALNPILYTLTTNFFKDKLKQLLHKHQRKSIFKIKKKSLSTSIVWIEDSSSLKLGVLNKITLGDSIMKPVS

Compound: CC(C)NCC(O)c1ccc(O)c(O)c1 (centres unmarked) [Isoprenaline]
- cAMP response to isoprenaline (β‐adrenoceptors [1]): robust in the parental cells
- cAMP response to isoprenaline (β‐adrenoceptors [2]): abolished in the ΔGαs cells

Compound: thyrotropin‐releasing hormone
- cAMP activity reported by AC8‐localized sensor (GH3B6 cells): increases in cAMP activity
- cAMP activity reported by cytosolic or plasma membrane FRET biosensors (GH3B6 cells): not the cytosolic or membrane forms

Compound: CC[C@H](C)[C@@H]1NC(=O)[C@H](Cc2ccccc2)NC(=O)[C@H](CCC(=O)O)NC(=O)[C@H](CCCNC(=N)N)NC(=O)CNC(=O)[C@@H](NC(=O)[C@H](CC(C)C)NC(=O)[C@H](CCCNC(=N)N)NC(=O)[C@@H](NC(=O)CNC(=O)[C@H](Cc2ccc(O)cc2)NC(=O)[C@@H]2CCCN2C(=O)[C@H](C)NC(=O)[C@H](C)NC(=O)[C@@H](N)CCCNC(=N)N)C(C)C)CSSC[C@H](N)C(=O)N[C@@H](CCCCN)C(=O)N[C@@H](Cc2c[nH]c3ccccc23)C(=O)NCC(=O)N[C@@H](C)C(=O)N[C@@H](CO)C(=O)N[C@@H](CCCCN)C(=O)N[C@@H](CO)C(=O)N[C@@H](CCC(=O)O)C(=O)N[C@@H]([C@@H](C)CC)C(=O)N[C@@H](CO)C(=O)N[C@@H](CO)C(=O)N[C@@H](CC(C)C)C(=O)N[C@H](C(=O)O)CSSC[C@@H](C(=O)NCC(=O)NCC(=O)N[C@@H](CO)C(=O)N[C@@H](CCCNC(=N)N)C(=O)N[C@@H](Cc2c[nH]c3ccccc23)C(=O)O)NC(=O)[C@H]([C@@H](C)O)NC(=O)[C@H](Cc2ccccc2)NC(=O)[C@H]([C@@H](C)CC)NC(=O)[C@H](C(C)C)NC(=O)[C@H](C)NC(=O)[C@H](CCCNC(=N)N)NC1=O [Analogue 2]
- inhibition of forskolin-stimulated cAMP at higher concentrations (RXFP3 [3]): Complete or near‐complete inhibition
- pEC50 (RXFP3 [4]): Ambiguous

Compound: vasoactive intestinal peptide: treatment of GH3B6 cells in cited work (ref 49) (HSDAVFTDNYTRLRKQMAVKKYLNSILN; ends and bridges not checked; UniProt P01282 125-152, looked up)
- cAMP activity reported by AC8‐localized sensor (GH3B6 cells): not detected by an AC8‐localized sensor

Compound: I: PTPEMREKLCGHHFVRALVRVCGGPRWSTEA / II: AAATNPARYCCLSGCTQQDLLTLCPY (disulfide I:10-II:11, I:22-II:24, II:10-II:15) [INSL3]
- potency increase between 5 and 45 minutes (RXFP2; P < 0.01): ~10 fold
- temporal pattern of cAMP activity (RXFP2; sub‐maximal concentrations): slow, sustained increases

Continued, in another order:

- potency (pEC50) of forskolin (adenylate cyclase [5]): 6.77 ± 0.07
- potency (pEC50) of forskolin (adenylate cyclase [6]; HEK‐RXFP2, three independent experiments): 5.92 ± 0.08
- potency of forskolin (pEC50) (adenylate cyclase [7]; 5 minutes): 5.29 ± 0.03
- potency of forskolin (pEC50) (adenylate cyclase [7]; 45 minutes): 4.93 ± 0.05
- potency of forskolin (pEC50) (adenylate cyclase [9]; 45 minutes, HEK293A ΔGαs with re‐expression of Gαs, three independent experiments): 7.1 ± 1.29
Compound: C=C[C@@]1(C)CC(=O)[C@]2(O)[C@@]3(C)[C@@H](O)CCC(C)(C)[C@@H]3[C@H](O)[C@H](OC(C)=O)[C@@]2(C)O1 [forskolin]
- forskolin potency in HEK‐RXFP2 relative to HEK‐RXFP1 cells (adenylate cyclase [6]; P < 0.01): nearly ten times lower than that seen in the HEK‐RXFP1 cells
- potency of forskolin (pEC50) (adenylate cyclase [8]): 5.91 ± 0.04
- forskolin-induced cAMP activity (adenylate cyclase [9]; HEK293A ΔGαs, without Gαs re-expression): very weak cAMP activity
- forskolin concentration required to detect a cAMP increase (adenylate cyclase [9]; HEK293A ΔGαs, increase only transient): > 10 µmol/L
- affinity for adenylate cyclase in the absence of Gαs (adenylate cyclase [10]): lower affinity for adenylate cyclase in the absence of Gαs

- inhibition of forskolin-stimulated cAMP at higher concentrations (RXFP3 [3]): Complete or near‐complete inhibition
Compound: CC[C@H](C)[C@@H]1NC(=O)[C@H](Cc2ccccc2)NC(=O)[C@@](C)(NC(=O)[C@H](CCCNC(=N)N)NC(=O)CNC(=O)[C@@H](N)CO)CCCC=CCCC[C@@](C)(C(=O)N[C@H](C(=O)N[C@H](C(=O)N[C@@H](Cc2ccccc2)C(=O)N[C@H](C(=O)N[C@@H](CO)C(=O)NCC(=O)NCC(=O)N[C@@H](CO)C(=O)N[C@@H](CCCNC(=N)N)C(=O)N[C@@H](Cc2c[nH]c3ccccc23)C(N)=O)[C@@H](C)O)[C@@H](C)CC)C(C)C)NC(=O)[C@H](CCCNC(=N)N)NC1=O [Peptide 5] (H-SGR[S5]FIR[S5]VIFTSGGSRW-NH2; staple 4-8; N-terminus and C-terminus assumed)
